First the molecules themselves.
B1: NELF-E aptamer (parent)
chain: CCCAACGACUGCCGAGCGAGAUUACGCUUGAGCGCCCCACUGAGGAUGCCCACGGGCGAUUGGGGCACGG

The variants in the series derive from B1. The series is described as follows: HiTS-RAP. To be noted: with NELF-E (Drosophila). The gist of the method: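 Kd came from weighted Hill fits to the first binding curve, with intensities normalised to sequencing intensity and averaged per sequence, keeping only fits whose variance was below 1,000,000. That curve was imaged on an Illumina GAIIx flowcell, where sequenced aptamer DNA templates with a T7 promoter and ter site had been transcribed in situ by T7 RNA polymerase and halted by GST-Tus (30 minutes, 37°C). Before each image, clusters equilibrated for 30 minutes at room temperature with NELF-E-mOrange at 0.064 to 1000 nM in HEPES binding buffer.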
The Kd is a measure of binding affinity in units of concentration. For G7U C13A, the Kd was determined as 6.82 nM. With G7U C13U, the Kd is 5.75 nM. Take G7U C13G: the Kd was determined as 5.83 nM. The figure for G7A U23G is 5.95 nM. With G7U A31G, the equilibrium dissociation constant (Kd) was determined as 7.34 nM. G7U A31U: the Kd is 5.33 nM. For G7U, the Kd stood at 5.55 nM. The figure for G7C is 6.43 nM. For the variant A8U A46U, the Kd came out at 43.1 nM. In the case of A8U A46G, the Kd turned out to be 50 nM. With G7A C9G, the Kd amounted to 5.55 nM. Next, G7U A21G: 6.51 nM; G7U A21U: 5.79 nM; G7U G44U: 16.7 nM.

As for A8U G30A, the Kd came out at 5.46 nM.

As for A8U C38U, the Kd stood at 8.93 nM. On to A8U A24G, for which the Kd amounted to 6.05 nM. A8U A21U: the dissociation constant Kd was 7.37 nM. Next, A8U A21G: 6.05 nM; G7U C57U: 6.23 nM. For A8G A43G, the Kd was 23.7 nM.

On to A8G A43U, for which the Kd is 63.6 nM. On to A8G C9A, for which the dissociation constant Kd came out at 7.04 nM. Take A8G C9U: the Kd was 5.53 nM. The figure for A8G C9G is 5.53 nM; for G7A C12G it is 6.93 nM; for A8U G62A it is 19.2 nM. With A8U G62U, the Kd amounted to 10 nM. For G7U G11U, the Kd was found to be 6.5 nM. As for G7U G11A, the Kd stood at 6.15 nM.

As for A8U G64C, the Kd is 7.62 nM. The figure for A8U G64A is 8.34 nM. The figure for A8U G64U is 9.52 nM. Consider G7U A59G, for which the Kd was 67.6 nM. Next, G7U A59U: 18.3 nM; A8U C25G: 6.83 nM; A8U C25U: 6.08 nM. Regarding A8G G42A, the Kd was determined as 44.1 nM.

Take G7U A46G: the Kd came to 56 nM.

Regarding A8U U23C, the Kd was 5.3 nM. Regarding A8U U23G, the Kd worked out at 6.17 nM. Turning to G7U G45A, the Kd stood at 21.8 nM.

Turning to A8U U10G, the Kd worked out at 5.41 nM.

Turning to A8U U10C, the Kd was 5.96 nM. Turning to A8U U10A, the Kd was 6.91 nM. For the variant A8G A21G, the Kd amounted to 6.28 nM. Take A8G A21U: the Kd came out at 5.17 nM. Take A8U G55A: the Kd worked out at 8.25 nM. With A8U G55U, the Kd was 7.57 nM. With A8G G56A, the Kd is 10 nM.

For A8G G56U, the Kd was 6.49 nM.

With A8G G20U, the Kd came to 6.35 nM. In the case of A8G G20A, the Kd was found to be 5.52 nM. On to G7U A15U, for which the Kd is 6 nM.

Consider G7U A15G, for which the Kd is 5.56 nM. Next, A8G G26A: 4.49 nM; A8U C57U: 5.42 nM; A8U A52G: 5.67 nM. As to A8U A52U, the Kd turned out to be 17.4 nM. For the variant C9G A15U, the Kd was 7.39 nM. For the variant C9G A15G, the dissociation constant (Kd) was 6.64 nM. Consider G7U C66U, for which the Kd is 6.12 nM. On to G7U G56A, for which the Kd came to 9.43 nM.

As for G7U G56U, the Kd was 7.83 nM. On to G7U G32A, for which the Kd came out at 4.74 nM. The figure for A8U U41G is 6.19 nM; for A8U U41C it is 85.6 nM.

A8U C37U: the Kd was 13.2 nM. Next, A8U C37A: 22.1 nM.

A8U G26A: the Kd came out at 4.2 nM. For A8G A15U, the Kd stood at 5.54 nM. For the variant A8G A15G, the Kd worked out at 6.29 nM. A8G U28C: the Kd stood at 7.19 nM.

As to A8G U28A, the Kd was found to be 4.13 nM. With A8G U28G, the Kd was 6.24 nM. Next, C9G A31U: 7.5 nM; C9G A31G: 8.03 nM; A8G U41G: 6.37 nM.

Regarding G7U G26A, the Kd was determined as 5.82 nM. For the variant G7U G26U, the Kd turned out to be 6.93 nM. Consider G7C U10G, for which the Kd was 6.28 nM. In the case of A8U A67G, the dissociation constant (Kd) amounted to 5.61 nM. Next, A8U A67U: 7.42 nM. The figure for A8U G56U is 6.41 nM; for A8U G56A it is 16.7 nM.

For C9A U22G, the Kd amounted to 3.88 nM. As for A8U A59G, the Kd came out at 47.2 nM.

G7A C13G: the Kd is 6.51 nM. In the case of G7U G42U, the Kd is 17.4 nM. With G7U G42A, the Kd came to 59 nM.

Consider G7U G64U, for which the Kd turned out to be 7.33 nM. As for G7U G64A, the Kd amounted to 8.36 nM. For the variant G7A U29G, the Kd is 6.46 nM. G7U C25G: the Kd was 5.61 nM. Regarding G7U C25U, the Kd amounted to 5.7 nM.

A8G C66U: the Kd worked out at 5.01 nM.

Turning to A8G C57U, the Kd stood at 6 nM. Take A8U G42A: the Kd was 71.2 nM.

As to A8U C17G, the Kd turned out to be 6.07 nM. Turning to A8U C17U, the Kd came to 5.13 nM.

Consider G7A U22G, for which the Kd worked out at 7 nM.

In the case of A8G G34A, the Kd is 4.84 nM. For A8G G32A, the Kd was determined as 5.07 nM. Next, G7U C12G: 6.89 nM. With G7U C12U, the Kd amounted to 5.94 nM.

With A8U U47A, the Kd was 15.7 nM.

For the variant A8U U47G, the Kd was determined as 5.6 nM.

For G7U U10C, the Kd is 5.96 nM.

In the case of G7U U10A, the Kd was determined as 7.85 nM.

Turning to G7U U10G, the dissociation constant Kd turned out to be 5.68 nM. Consider A8G U47G, for which the Kd was 7.16 nM. For the variant A8G U47A, the Kd was 10.9 nM.

As for G7U G54U, the Kd came to 5.44 nM. As to G7U G54A, the Kd is 15.7 nM. Take C9G A19U: the Kd was determined as 7.14 nM. For C9G A19G, the Kd amounted to 5.58 nM. For A8G C17G, the Kd came out at 5.53 nM. Next, A8G C17U: 4.94 nM; G7A U41G: 6.05 nM. Consider A8G G63A, for which the Kd was found to be 16.1 nM.

With A8G G63U, the Kd turned out to be 11 nM. Next, A8G G54A: 14.6 nM; A8G G44A: 39.3 nM; A8U C9G: 6.03 nM. Next, A8U C9U: 6.55 nM; A8C C13G: 6.73 nM. Next, A8G U22G: 5.75 nM. In the case of A8G U22C, the Kd worked out at 5.08 nM. As to G7U U60C, the Kd worked out at 10.9 nM.

In the case of A8U G18A, the Kd is 5.68 nM.

As to A8U G18U, the Kd was 5.91 nM.

Turning to G7U A24U, the Kd amounted to 6.81 nM. On to G7U A24G, for which the Kd worked out at 6.71 nM.

For the variant A8G U10C, the Kd was 5.52 nM.

For the variant A8G U10G, the Kd was found to be 5.44 nM. Next, A8G U10A: 5.37 nM; A8U C13G: 6.33 nM; A8U C13U: 4.96 nM. Regarding A8U C13A, the Kd was 7.3 nM. For the variant A8G C12G, the Kd came out at 5.74 nM. On to A8G C12U, for which the Kd was determined as 5.09 nM. The figure for A8U U29A is 4.61 nM; for A8U U29C it is 6.56 nM; for A8U U29G it is 5.87 nM. Regarding G7U U28C, the Kd is 9.32 nM. As to G7U U28G, the Kd is 8.81 nM.

G7U U28A: the dissociation constant (Kd) was 5.51 nM. For G7U G16U, the Kd amounted to 7.06 nM. As to G7U G16A, the Kd was 6.97 nM.

As for A8C C9G, the Kd amounted to 7.53 nM. The figure for A8G A19G is 5.51 nM; for A8G A19U it is 5.53 nM; for A8G G11A it is 6.3 nM.

As for A8G G11U, the Kd worked out at 6.74 nM. As to A8G U61C, the Kd came out at 70.8 nM.

Turning to A8G U61A, the Kd was 29.3 nM.

Consider G7A G14U, for which the Kd was found to be 6.75 nM. For the variant A8G G48A, the Kd turned out to be 11.7 nM. Turning to A8U G65A, the dissociation constant Kd was found to be 5.1 nM. Regarding A8U G65U, the Kd was 8.03 nM. Regarding A8U C35U, the Kd worked out at 12.5 nM. As for G7U C35U, the Kd was 8.9 nM. In the case of G7U C35A, the Kd is 8.62 nM. With A8G G30U, the Kd turned out to be 4.7 nM.

As for A8G G30A, the Kd came out at 4.89 nM. With G7U G63U, the equilibrium dissociation constant (Kd) was determined as 15.8 nM. Consider G7U G63A, for which the Kd worked out at 19.9 nM.

For the origin of these results see the RNAGym collection of RNA variant scans (doi:10.1038/nmeth.2970).
